Measured values from ChEMBL document CHEMBL1155883, “5-Alkyl-6-benzyl-2-(2-oxo-2-phenylethylsulfanyl)pyrimidin-4(3H)-ones, a series of anti-HIV-1 agents of the dihydro-alkoxy-benzyl-oxopyrimidine family with peculiar structure-activity relationship profile” (J Med Chem, 2008).

Legend:
[1] = Selectivity index, ratio of CC50 for human MT4 cells to EC50 for HIV1 NL4-3; format: toxicity, cell-based; settings: read-out: Ratio CC50/EC50
In short: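 Computed as CC50/EC50. CC50 comes from MTT viability of mock-infected MT-4 cells and EC50 from MTT protection of NL4-3-infected MT-4 cells, both read at day 5.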

[2] = tested on: Human immunodeficiency virus 1; assay: Antiviral activity against HIV1 isolates with reverse transcriptase K103N mutation in human MT4 cells assessed as inhibition of virus-induced cytopathogenicity by MTT assay; format: functional, organism-based; settings: Human immunodeficiency virus 1, MT4
In short: (§1)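 MT-4 lymphoid cells infected with HIV-1 carrying RT K103N, Y181C or Y188L, in the presence of different drug concentrations. Viable cells counted at day 5 postinfection by MTT colorimetric assay. EC50 is the concentration that inhibits 50% of the HIV-induced cytopathic effect.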

[3] = tested on: Human immunodeficiency virus 1; assay: Resistance index, ratio of ID50 for reverse transcriptase L100I mutant to IC50 for wild-type HIV1 reverse transcriptase
In short: (§2)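 Recombinant wt and K103N, L100I or Y181I HIV-1 RT (>95% pure), 2-4 nM. RNA-dependent DNA polymerase assay on 0.5 µg poly(rA)/oligo(dT) 10:1 (0.3 µM 3'-OH ends) with 10 µM [3H]-dTTP and 8% final DMSO. Aliquots taken every 2 min. Inhibitor range 0.2-5× ID50, fitted to a noncompetitive model. Fold resistance is mutant ID50 divided by wt ID50.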

[4] = tested on: Human immunodeficiency virus 1; assay: Resistance index, ratio of EC50 for drug-resistant HIV1 isolate with reverse transcriptase K103N mutation to EC50 for wild type HIV1 NL4-3; format: functional
In short: (§3)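 Fold resistance is the EC50 against the K103N, Y181C or Y188L mutant strain divided by the EC50 against wt NL4-3. Each EC50 is from MT-4 cells infected in the presence of different drug concentrations, with viability read by MTT at day 5 postinfection.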

[5] = tested on: Human immunodeficiency virus 1; assay: Antiviral activity against HIV1 isolates with reverse transcriptase Y181C mutation in human MT4 cells assessed as inhibition of virus-induced cytopathogenicity by MTT assay; format: functional, organism-based; settings: Human immunodeficiency virus 1, MT4; in short: as §1
[6] = tested on: Human immunodeficiency virus 1; assay: Antiviral activity against HIV1 NL4-3 in human MT4 cells assessed as inhibition of virus-induced cytopathogenicity by MTT assay; format: functional, organism-based; settings: Human immunodeficiency virus 1, NL4-3, MT4
In short: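 MT-4 lymphoid cells infected with wild-type HIV-1 NL4-3 in the presence of a range of compound concentrations. Viable cells were counted by MTT colorimetric read-out at day 5 post-infection. EC50 is the concentration giving 50% protection from virus-induced cytopathic effect. Means ± SD from at least two or three experiments.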

[7] = tested on: Human immunodeficiency virus 1; assay: Antiviral activity against HIV1 isolates with reverse transcriptase Y188L mutation in human MT4 cells assessed as inhibition of virus-induced cytopathogenicity by MTT assay; format: functional, organism-based; settings: Human immunodeficiency virus 1, MT4; in short: as §1
[8] = tested on: Human immunodeficiency virus 1; assay: Resistance index, ratio of ID50 for reverse transcriptase K103N mutant to IC50 for wild-type HIV1 sreverse transcriptase; in short: as §2
[9] = tested on: Human immunodeficiency virus 1; assay: Resistance index, ratio of ID50 for reverse transcriptase Y181I mutant to IC50 for wild-type HIV1 reverse transcriptase; in short: as §2
[10] = Cytotoxicity against human MT4 cells by MTT assay; format: cell-based
In short: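 Mock-infected MT-4 cells were exposed to a range of compound concentrations. Viability was read by MTT at day 5. CC50 is the concentration that kills 50% of uninfected cells. The top concentration was limited by compound precipitation in culture medium. Means ± SD from at least two or three experiments.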

[11] = tested on: Human immunodeficiency virus type 1 reverse transcriptase (Human immunodeficiency virus 1), Q72547 [Y181I]
[12] = tested on: Human immunodeficiency virus 1; assay: Resistance index, ratio of EC50 for drug-resistant HIV1 isolate with reverse transcriptase Y181C mutation to EC50 for wild type HIV1 NL4-3; format: functional; in short: as §3
[13] = tested on: Human immunodeficiency virus type 1 reverse transcriptase (Human immunodeficiency virus 1), Q72547 [K103N]
[14] = molecular target: Human immunodeficiency virus type 1 reverse transcriptase (Human immunodeficiency virus 1) (UniProt Q72547)
[15] = tested on: Human immunodeficiency virus type 1 reverse transcriptase (Human immunodeficiency virus 1), Q72547 [L100I]

Compound	selectivity ratio [1]	EC50 [2] [nM]	Ratio [3]	Ratio EC50 [4]	EC50 [5] [nM]	EC50 [6] [nM]	EC50 [7] [nM]	Ratio [8]	Ratio [9]	CC50 [10] [nM]	ID50 [11] [nM]	Ratio EC50 [12]	ID50 [13] [nM]	ID50 [14] [nM]	ID50 [15] [nM]
Cc1ccnc2c1NC(=O)c1cccnc1N2C1CC1 [NEVIRAPINE]	> 54	4960	22	38	> 7000	130	> 7000	17	87	> 7000					
COc1ccc(C(=O)CSc2nc(Cc3c(F)cccc3Cl)c(C)c(=O)[nH]2)cc1	> 60	> 12000	1390		1570	200	> 12000	150	67	> 12000	1200	8	2700	18	25000
CC(C)c1c(Cc2c(F)cccc2F)nc(SCC(=O)c2ccc(F)cc2)[nH]c1=O	> 11600	> 58000	70		180	5	> 58000	71		> 58000	> 40000	36	5820	82	5700
O=C(CSc1nc(Cc2c(F)cccc2Cl)cc(=O)[nH]1)c1ccccc1	> 10	> 13000	750		> 13000	1260	> 13000	1000	200	> 13000	400		2000	2	1500
CCc1c(Cc2c(F)cccc2Cl)nc(SCC(=O)c2ccc(F)cc2)[nH]c1=O	> 11400	4140	170	828	1930	5	> 57000	50	12	> 57000	380	386	1640	33	5600
CCC(C)c1c(Cc2c(F)cccc2Cl)nc(SCC(=O)c2ccc(F)cc2)[nH]c1=O (stereo not drawn)	> 3180	> 54000	1360		860	17	> 54000			> 54000	> 40000	51	> 40000	24	32700
Cc1c(Cc2c(F)cccc2F)nc(SCC(=O)c2ccccc2)[nH]c1=O	4330	19000	38	1267	520	15	> 65000	32	5	65000	1680	35	10400	330	12700
COc1ccc(CSc2nc(Cc3c(Cl)cccc3Cl)c(C)c(=O)[nH]2)cc1	4570			671			> 32000	25500	37500	32000					
CCc1c(Cc2c(F)cccc2F)nc(SCC(=O)c2ccccc2)[nH]c1=O	4670	1300	126	108	200	12	> 56000	86	19	56000	820	17	3700	43	5400
